Reference: ChEMBL document CHEMBL4196174, “Discovery of Indole Derivatives as Novel and Potent Dengue Virus Inhibitors” (J Med Chem, 2018)
Values after ≈ are worked out from the molar mass of the structure shown.

Assays:
dengue virus type 2 [1] = assay: Antiviral activity against Dengue virus 2 Rega infected in African green monkey Vero cells assessed as reduction in viral yield after 4 days by qRT-PCR analysis; assay type: functional, organism-based
In short: (§1)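 Virus yield reduction in Vero cells (seeded 5×10^4/well). Next day infected with DENV (MOI 0.01) in assay medium (MEM, 2% FBS, 0.075% bicarbonate, 2 mM L-glutamine). After 1 h, input virus was removed and cells rinsed 3 times. Medium with 3- or 5-fold compound serial dilutions was then added. Incubation was 4 days (DENV-2, DENV-4) or 7 days (DENV-1, DENV-3). Supernatant viral RNA was measured by RT-qPCR, and EC50 obtained by logarithmic interpolation.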

[2] = (§2) Cytotoxicity against African green monkey Vero cells assessed as cell growth inhibition after 4 days by MTS/PMS method; assay type: cell-based; settings: chlorocebus sabaeus, Vero cells
In short: (§3)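 Cytotoxicity run as in the yield assay, but without virus. Vero cells (5×10^4/well) were exposed to 3- or 5-fold serial dilutions in MEM with 2% FBS. Viability was read by the MTS/PMS colorimetric method. CC50 was derived by logarithmic interpolation.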

[3] = Solubility of the compound in DMSO solution at pH 7.4; assay type: physicochemical
In short: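 Solubility measured at pH 7.4, starting from a DMSO solution.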

P-gp (MDR1) = assay: (§4) Apparent permeability across apical to basolateral side in MDR1 transfected pig LLC-PK1 cells in absence of P-gp inhibitor GF120918; assay type: ADME, cell-based, Sus scrofa; settings: LLC-PK1
In short: (§5)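 Permeability measured in MDR1-transfected LLC-PK1 cells without the P-gp inhibitor GF120918.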

[4] = Protein binding in human plasma; assay type: ADME, cell-free; settings: for fraction unbound: read-out: PPB (converted)
[5] = Protein binding in rat plasma; assay type: ADME, cell-free; settings: for fraction unbound: read-out: PPB (converted)
[6] = Drug metabolism in human liver microsomes after 15 mins; assay type: ADME, microsome; settings: for metabolised at 0.25 h: liver microsomes, read-out: Drug metabolism; for Drug metabolism: microsomes, 0.25 h
In short: (§6)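 Percentage of compound metabolized after 15 min incubation with human or rat liver microsomes.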

[7] = Drug metabolism in rat liver microsomes after 15 mins; assay type: ADME, microsome; settings: for metabolised at 0.25 h: liver microsomes, read-out: Drug metabolism; for Drug metabolism: microsomes, 0.25 h; in short: as §6
Cytochrome P450 1A2 = target: T1, Cytochrome P450 1A2 (Homo sapiens, UniProt P05177); assay: Inhibition of CYP1A2 (unknown origin); assay type: ADME
T1 sequence (P05177 whole entry): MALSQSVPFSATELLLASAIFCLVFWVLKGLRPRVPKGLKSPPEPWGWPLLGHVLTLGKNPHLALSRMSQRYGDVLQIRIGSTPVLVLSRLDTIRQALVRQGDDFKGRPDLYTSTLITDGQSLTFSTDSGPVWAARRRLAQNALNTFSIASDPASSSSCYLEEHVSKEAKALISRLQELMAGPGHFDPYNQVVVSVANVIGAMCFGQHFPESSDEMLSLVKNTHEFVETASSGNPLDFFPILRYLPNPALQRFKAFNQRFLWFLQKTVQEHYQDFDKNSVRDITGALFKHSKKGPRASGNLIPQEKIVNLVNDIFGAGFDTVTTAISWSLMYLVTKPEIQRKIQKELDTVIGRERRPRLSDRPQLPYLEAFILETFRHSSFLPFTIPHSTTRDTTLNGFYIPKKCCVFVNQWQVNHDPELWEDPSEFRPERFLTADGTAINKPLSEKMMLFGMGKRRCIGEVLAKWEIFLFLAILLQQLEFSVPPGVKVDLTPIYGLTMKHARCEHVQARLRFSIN

Cytochrome P450 2C19 = Cytochrome P450 2C19 (Homo sapiens, UniProt P33261); assay: Inhibition of CYP2C19 (unknown origin); assay type: ADME
Chain of Cytochrome P450 2C19 (P33261 whole entry): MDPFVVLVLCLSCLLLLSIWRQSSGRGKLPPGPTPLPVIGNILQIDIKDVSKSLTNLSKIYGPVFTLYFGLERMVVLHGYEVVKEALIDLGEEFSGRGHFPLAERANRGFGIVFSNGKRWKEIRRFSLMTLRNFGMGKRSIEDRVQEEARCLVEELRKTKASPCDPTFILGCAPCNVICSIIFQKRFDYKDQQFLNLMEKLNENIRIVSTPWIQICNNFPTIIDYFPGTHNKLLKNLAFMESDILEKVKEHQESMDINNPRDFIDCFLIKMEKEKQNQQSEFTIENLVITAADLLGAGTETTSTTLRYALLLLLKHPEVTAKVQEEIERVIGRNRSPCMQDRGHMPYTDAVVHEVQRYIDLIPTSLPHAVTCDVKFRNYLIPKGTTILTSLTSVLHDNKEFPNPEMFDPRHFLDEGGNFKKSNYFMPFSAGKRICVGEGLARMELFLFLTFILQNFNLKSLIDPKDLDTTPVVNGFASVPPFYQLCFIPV

Cytochrome P450 2C9 = Cytochrome P450 2C9 (Homo sapiens, UniProt P11712); assay: Inhibition of CYP2C9 (unknown origin); assay type: ADME
Chain of Cytochrome P450 2C9 (P11712 whole entry): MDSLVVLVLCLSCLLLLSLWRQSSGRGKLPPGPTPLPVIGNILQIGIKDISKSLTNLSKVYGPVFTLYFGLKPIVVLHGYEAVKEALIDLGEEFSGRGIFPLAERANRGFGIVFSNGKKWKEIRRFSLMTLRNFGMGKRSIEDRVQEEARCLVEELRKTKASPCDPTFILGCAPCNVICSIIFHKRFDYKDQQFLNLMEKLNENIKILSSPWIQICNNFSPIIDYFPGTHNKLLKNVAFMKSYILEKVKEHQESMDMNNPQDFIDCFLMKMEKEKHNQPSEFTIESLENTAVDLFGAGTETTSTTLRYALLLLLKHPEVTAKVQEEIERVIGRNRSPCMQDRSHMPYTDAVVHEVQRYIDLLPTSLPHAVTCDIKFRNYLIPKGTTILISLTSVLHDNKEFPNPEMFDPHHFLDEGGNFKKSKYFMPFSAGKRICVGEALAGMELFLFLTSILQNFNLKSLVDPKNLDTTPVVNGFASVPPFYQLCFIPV

Cytochrome P450 2D6 = Cytochrome P450 2D6 (Homo sapiens, UniProt P10635); assay: Inhibition of CYP2D6 (unknown origin); assay type: ADME
Chain of Cytochrome P450 2D6 (P10635 whole entry): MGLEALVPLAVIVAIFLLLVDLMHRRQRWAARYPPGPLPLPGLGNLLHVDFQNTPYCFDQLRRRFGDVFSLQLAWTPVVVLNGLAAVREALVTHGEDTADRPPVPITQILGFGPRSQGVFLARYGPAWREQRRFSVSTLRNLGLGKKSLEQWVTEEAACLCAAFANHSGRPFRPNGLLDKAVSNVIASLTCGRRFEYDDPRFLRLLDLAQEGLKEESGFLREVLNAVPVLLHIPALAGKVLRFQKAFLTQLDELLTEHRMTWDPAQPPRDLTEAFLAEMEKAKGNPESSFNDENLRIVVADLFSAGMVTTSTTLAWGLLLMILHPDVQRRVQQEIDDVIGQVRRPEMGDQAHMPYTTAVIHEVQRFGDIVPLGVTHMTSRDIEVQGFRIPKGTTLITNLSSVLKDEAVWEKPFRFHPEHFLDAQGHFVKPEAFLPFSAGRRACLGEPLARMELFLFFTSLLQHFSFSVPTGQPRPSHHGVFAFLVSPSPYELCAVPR

Cytochrome P450 3A4 = Cytochrome P450 3A4 (Homo sapiens, UniProt P08684); assay: Inhibition of CYP3A4 (unknown origin); assay type: ADME
Chain of Cytochrome P450 3A4 (P08684 whole entry): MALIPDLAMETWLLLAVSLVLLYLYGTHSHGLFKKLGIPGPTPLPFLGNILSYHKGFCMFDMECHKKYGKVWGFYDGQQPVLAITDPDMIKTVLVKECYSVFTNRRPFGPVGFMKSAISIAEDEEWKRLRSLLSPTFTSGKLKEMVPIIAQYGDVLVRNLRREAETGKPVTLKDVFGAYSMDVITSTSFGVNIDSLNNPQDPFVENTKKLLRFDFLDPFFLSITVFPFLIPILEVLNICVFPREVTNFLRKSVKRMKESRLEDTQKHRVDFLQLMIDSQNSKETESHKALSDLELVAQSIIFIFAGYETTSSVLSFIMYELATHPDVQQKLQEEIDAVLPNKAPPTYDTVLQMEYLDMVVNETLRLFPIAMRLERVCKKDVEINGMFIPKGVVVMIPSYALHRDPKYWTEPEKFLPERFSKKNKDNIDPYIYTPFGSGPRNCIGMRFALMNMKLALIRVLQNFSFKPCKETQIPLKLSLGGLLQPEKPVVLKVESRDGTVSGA

[8] = target: Voltage-gated inwardly rectifying potassium channel KCNH2 (Homo sapiens, UniProt Q12809); assay: Inhibition of human ERG
Chain of Voltage-gated inwardly rectifying potassium channel KCNH2 (Q12809 whole entry): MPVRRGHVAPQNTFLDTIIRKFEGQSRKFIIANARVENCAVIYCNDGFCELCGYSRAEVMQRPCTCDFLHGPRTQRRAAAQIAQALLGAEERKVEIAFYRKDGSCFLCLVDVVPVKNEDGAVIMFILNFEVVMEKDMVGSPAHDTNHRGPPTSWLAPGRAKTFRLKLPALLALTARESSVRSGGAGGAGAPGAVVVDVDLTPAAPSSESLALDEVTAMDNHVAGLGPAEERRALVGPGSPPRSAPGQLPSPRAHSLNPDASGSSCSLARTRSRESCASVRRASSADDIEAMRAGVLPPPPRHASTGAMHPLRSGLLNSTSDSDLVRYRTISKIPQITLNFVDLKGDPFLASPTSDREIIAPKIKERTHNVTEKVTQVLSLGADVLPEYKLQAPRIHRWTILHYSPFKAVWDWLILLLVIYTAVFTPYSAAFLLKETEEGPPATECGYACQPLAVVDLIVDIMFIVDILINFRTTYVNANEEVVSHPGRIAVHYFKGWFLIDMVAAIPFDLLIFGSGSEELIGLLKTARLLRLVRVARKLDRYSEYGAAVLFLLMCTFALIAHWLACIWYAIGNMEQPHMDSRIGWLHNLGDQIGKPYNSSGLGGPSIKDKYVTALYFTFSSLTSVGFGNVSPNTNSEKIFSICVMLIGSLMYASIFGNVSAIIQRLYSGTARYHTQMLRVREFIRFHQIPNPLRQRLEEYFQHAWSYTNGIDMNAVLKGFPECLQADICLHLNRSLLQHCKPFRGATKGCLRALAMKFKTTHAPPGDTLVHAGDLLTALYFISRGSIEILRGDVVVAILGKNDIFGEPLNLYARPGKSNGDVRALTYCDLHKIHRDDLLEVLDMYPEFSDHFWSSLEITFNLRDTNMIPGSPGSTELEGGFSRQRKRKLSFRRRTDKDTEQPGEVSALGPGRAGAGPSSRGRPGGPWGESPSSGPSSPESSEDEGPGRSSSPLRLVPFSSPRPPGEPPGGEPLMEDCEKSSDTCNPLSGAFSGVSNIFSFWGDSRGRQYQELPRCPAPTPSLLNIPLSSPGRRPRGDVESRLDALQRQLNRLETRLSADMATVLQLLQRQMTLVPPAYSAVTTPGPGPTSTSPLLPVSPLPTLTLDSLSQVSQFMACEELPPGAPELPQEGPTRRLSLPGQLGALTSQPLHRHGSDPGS

Salmonella typhimurium [9] = assay: Mutagenicity in Salmonella typhimurium in presence of human liver S9 fraction by Ames test; assay type: toxicity, organism-based; settings: salmonella enterica subsp. enterica serovar typhimurium
Salmonella typhimurium [10] = assay: Mutagenicity in Salmonella typhimurium in absence of human liver S9 fraction by Ames test; assay type: toxicity, organism-based; settings: salmonella enterica subsp. enterica serovar typhimurium
dengue virus type 1 = assay: Antiviral activity against Dengue virus 1 Djibouti D1/H/IMTSSA/98/606 infected in African green monkey Vero cells assessed as reduction in viral yield after 7 days by qRT-PCR analysis; assay type: functional, organism-based; settings: Djibouti D1/H/IMTSSA/98/606, Vero, 168 h; in short: as §1
dengue virus type 3 = assay: Antiviral activity against Dengue virus 3 H87 infected in African green monkey Vero cells assessed as reduction in viral yield after 7 days by qRT-PCR analysis; assay type: functional, organism-based; settings: 168 h; in short: as §1
dengue virus type 4 = assay: Antiviral activity against Dengue virus 4 DAKHD34460 infected in African green monkey Vero cells assessed as reduction in viral yield after 4 days by qRT-PCR analysis; assay type: functional, organism-based; settings: 96 h; in short: as §1
[11] = Selectivity index, ratio of CC50 for African green monkey Vero cells to EC50 for Dengue virus 2 Rega; assay type: toxicity; settings: read-out: Ratio CC50/EC50
dengue virus type 2 [12] = assay: Antiviral activity against Dengue virus 2 Rega infected in African green monkey Vero cells assessed as log10 reduction of viral RNA replication at nontoxic dose after 4 days by qRT-PCR analysis relative to control; assay type: functional
[13] = Half life in human liver microsomes; assay type: ADME, microsome
Vero = assay: as §2; assay type: cell-based; settings: chlorocebus sabaeus, vero, 96 h; in short: as §3
[14] = as §4; assay type: ADME, cell-based, Sus scrofa; settings: llc-pk1; in short: as §5
[15] = Clearance in rat at 2.5 mg/kg, iv; assay type: ADME, organism-based; settings: in vivo
In short: (§7)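 Rat PK. Intravenous dose was 2.5 mg/kg in PEG400/water 7/3. Oral dose was 10 mg/kg in PEG400.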

[16] = Volume of distribution at steady state in rat at 2.5 mg/kg, iv; assay type: ADME, organism-based; settings: in vivo, read-out: Vdss; in short: as §7
[17] = Half life in rat at 2.5 mg/kg, iv; assay type: ADME, organism-based; settings: in vivo; in short: as §7
[18] = Cmax in rat at 10 mg/kg, po; assay type: ADME, organism-based; parameters: dose 10 mg/kg, route oral; settings: in vivo; in short: as §7
[19] = AUClast in rat at 10 mg/kg, po; assay type: ADME, organism-based; parameters: dose 10 mg/kg, route oral, time 0 - last; settings: in vivo; in short: as §7
[20] = Oral bioavailability in rat at 10 mg/kg; assay type: ADME, organism-based; settings: in vivo; in short: as §7

Row | SMILES | EC50 (dengue virus type 2 [1]; Dengue virus, Rega, Vero, 96 h) | solubility ([3]; read-out: solubility) | Papp A→B (P-gp (MDR1)) | fraction unbound [4] | fraction unbound [5] | metabolised at 0.25 h [6] | metabolised at 0.25 h [7] | IC50 (Cytochrome P450 1A2) | IC50 (Cytochrome P450 2C19) | IC50 (Cytochrome P450 2C9) | IC50 (Cytochrome P450 2D6) | IC50 (Cytochrome P450 3A4) | EC50 (dengue virus type 2 [1]; vero) | PPB [4] | Drug metabolism [6] | CC50 at 96 h [2] | IC50 [8] | Activity (Salmonella typhimurium [9]) | Activity (Salmonella typhimurium [10]) | CC50 (Vero) | other results
1 | COc1cncc(NC(C(=O)c2c[nH]c3ccccc23)c2ccccc2)c1 (configuration not stated) | 0.036 µM | 42 µM (≈ 15 µg/mL) | 4.7 ×10⁻⁶ cm/s | 0.005 | 0.008 | 23% | 86% | 2.8 µM | 2.5 µM | 3.3 µM | 8.4 µM | 0.05 µM |  |  |  | 20 µM | 3.5 µM | Non-Toxic | Non-Toxic |  | 
2 | COc1cc(NC(C(=O)c2c[nH]c3ccc(CCCO)cc23)c2ccccc2)cc(OC)c1 (configuration not stated) | 0.096 µM | 23 µM (≈ 10.2 µg/mL) |  |  |  |  |  |  |  |  |  |  |  |  |  | 56 µM |  |  |  |  | half-life [13]: 0.633 h
3 | COc1cc(NC(C(=O)c2c[nH]c3ccccc23)c2ccccc2)cc(OC)c1 (racemic) |  |  |  |  |  |  |  | 2.4 µM | 4 µM | 4.8 µM | > 10 µM | > 10 µM | 0.007 µM | 99.8% | 11% |  | > 50 µM | Non-Toxic | Non-Toxic | 16 µM | Papp [14]: 7.5 ×10⁻⁶ cm/s; PPB [5]: 99.9%; Drug metabolism [7]: 63%
4 | COc1cc(NC(C(=O)c2c[nH]c3ccccc23)c2ccccc2)cc(OCCO)c1 (single isomer, unassigned; (+)) |  | 48 µM (≈ 20 µg/mL) | 1.8 ×10⁻⁶ cm/s | 0.01 | 0.008 |  | 21% | > 10 µM | 4.4 µM | 3.1 µM | > 10 µM | > 10 µM | 0.012 µM |  | 2% |  | > 50 µM |  |  | 105 µM | clearance [15]: 35 mL/min/kg; Vd [16]: 5.8 L/kg; half-life [17]: 2.4 h; Cmax [18]: 706 nM; AUC(0-t) [19]: 7.32 µM·h; bioavailability [20]: 64%

Continued, in another order:

Row | EC50 (dengue virus type 2 [1]; Dengue virus, Rega, Vero, 96 h) | solubility ([3]; read-out: solubility) | Papp A→B (P-gp (MDR1)) | fraction unbound [4] | fraction unbound [5] | metabolised at 0.25 h [6] | metabolised at 0.25 h [7] | IC50 (Cytochrome P450 1A2) | IC50 (Cytochrome P450 2C19) | IC50 (Cytochrome P450 2C9) | IC50 (Cytochrome P450 2D6) | IC50 (Cytochrome P450 3A4) | EC50 (dengue virus type 2 [1]; vero) | PPB [4] | Drug metabolism [6] | SMILES | CC50 at 96 h [2] | IC50 [8] | Activity (Salmonella typhimurium [9]) | Activity (Salmonella typhimurium [10]) | CC50 (Vero) | other results
5 | 0.011 µM | 1 µM (≈ 0.397 µg/mL) | 5.6 ×10⁻⁶ cm/s | < 0.002 | < 0.004 | 19% | 99% | 4.2 µM | 3.2 µM | 6.1 µM | > 10 µM | > 10 µM |  |  |  | COc1cccc(NC(C(=O)c2c[nH]c3ccccc23)c2nc3ccccc3o2)c1 (configuration not stated) | 13 µM |  |  |  |  | 
6 | 0.078 µM |  |  |  |  |  |  |  |  |  |  |  |  |  |  | COc1ccc(NC(C(=O)c2c[nH]c3ccccc23)c2ccccc2)cc1OC (configuration not stated) | 29 µM |  | Non-Toxic | Non-Toxic |  | EC50 (dengue virus type 1): 1.6 µM; EC50 (dengue virus type 3): 29.4 µM; EC50 (dengue virus type 4): 4.5 µM; selectivity ratio [11]: 380; FC (dengue virus type 2 [12]): 3.8
7 |  | 6 µM (≈ 2.32 µg/mL) | 7.6 ×10⁻⁶ cm/s |  | 0.002 | 14% |  | 1.4 µM | 2.3 µM | 3.2 µM | > 10 µM | > 10 µM | 0.001 µM | 99.7% |  | COc1cc(NC(C(=O)c2c[nH]c3ccccc23)c2ccccc2)cc(OC)c1 (single isomer, unassigned; (+)) | 13 µM |  |  |  |  | EC50 (dengue virus type 1): 0.047 µM; EC50 (dengue virus type 3): 0.092 µM; EC50 (dengue virus type 4): 1.9 µM; Drug metabolism [7]: 37%; clearance [15]: 67 mL/min/kg; Vd [16]: 26 L/kg; half-life [17]: 4.7 h; Cmax [18]: 88 nM; AUC(0-t) [19]: 0.422 µM·h; bioavailability [20]: 7%
8 |  |  |  |  |  |  |  | 6.4 µM | 3 µM | 3 µM | > 10 µM | > 10 µM | 0.348 µM | 99.9% | 16% | COc1cc(NC(C(=O)c2c[nH]c3ccccc23)c2ccccc2)cc(OC)c1 (stereo in doubt; 12b) |  |  |  |  | 11 µM | solubility [3]: 9 µM (≈ 3.48 µg/mL); Papp [14]: 7.4 ×10⁻⁶ cm/s; PPB [5]: > 99.9%; Drug metabolism [7]: 91%
